pIC50: −log10 of the molar value. Active and inactive are the calls of the source. No cut-off for these calls is given here.
Legend:
[1] = Cytotoxicity against human CWR22Rv1 cells assessed as cell death at 25 uM after 72 hrs by propidium iodide staining-based FACS analysis; format: functional, CWR22R
In short: (§1)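 CWR22Rv1 cells seeded at 300,000/well in RPMI 1640 with 10% FBS, 2.5 mM L-glutamine and penicillin-streptomycin at 37 °C, 5% CO2, then switched to serum-free RPMI overnight. Compounds from DMSO stock diluted in serum-free RPMI, applied in triplicate. After treatment, cells trypsinized, fixed in 70% ethanol, RNase-treated (5 μg/mL), stained with propidium iodide (50 μg/mL), DNA content read by flow cytometry.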

[2] = biological target: Sodium channel protein type 2 subunit alpha (Homo sapiens) (UniProt Q99250); assay: Inhibition of human voltage-gated sodium channel 1.2-mediated current expressed in HEK293 cells at -60 to +10 mV holding poteinitial at 1 uM after 5 mins by patch clamp electrophysiology; format: cell-based
In short: (§2)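 Whole-cell patch clamp at 20–22 °C. Pipette solution CsCl/BAPTA/MgATP, pH 7.4; bath NaCl 130 mM, pH 7.4. ≥75% series resistance compensation; cells held at −100 mV for 5 min. Currents evoked by 25 ms steps from −60 to +10 mV every 15 s. Compound from 100 mM DMSO stock, perfused 5 min, then washout. Tonic block taken as peak current with drug versus drug-free.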

[3] = biological target: Sodium channel protein type 2 subunit alpha (Homo sapiens) (UniProt Q99250); assay: Inhibition of human voltage-gated sodium channel 1.2-mediated current expressed in HEK293 cells at -60 to +10 mV holding poteinitial at 10 uM after 5 mins by patch clamp electrophysiology; format: cell-based; in short: as §2
PC-3 [4] = assay: Antitumor activity against human PC3 cells xenografted in athymic BALB/c nude mouse assessed as reduction in tumor volume at 10 mg/kg, ip qd administered every other day for 24 days; format: functional; parameters: scale not given: the % may be the effect or the level left; details: route intraperitoneal
In short: (§3)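 Male athymic nude mice (18–22 g) given 3 × 10^6 PC3 cells subcutaneously in right axillary region; randomized one week later into four groups of 6. Compound from DMSO stock diluted in PEG 400/PBS (1:1), given ip once every other day; vehicle control group. Tumor size by caliper, volume = length × width × height/2. One-way ANOVA or ANOVA on ranks with Tukey/Dunn post hoc; mean ± S.E.M.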

[5] = (§4) Cytotoxicity against human CWR22Rv1 cells assessed as cell death at 25 uM after 24 hrs by propidium iodide staining-based FACS analysis; format: functional, CWR22R; in short: as §1
[6] = biological target: Sodium channel protein type 2 subunit alpha (Homo sapiens) (UniProt Q99250); assay: Reversible inhibition of human voltage-gated sodium channel 1.2-mediated current expressed in HEK293 cells at -60 to +10 mV holding poteinitial at 1 to 10 uM after 5 mins measured after drug washout by patch clamp electrophysiology; format: cell-based; in short: as §2
PC-3 [7] = assay: Antitumor activity against human PC3 cells xenografted in athymic BALB/c nude mouse assessed as reduction in tumor volume at 10 mg/kg, ip qd administered every other day for 24 days measured on day 15; format: functional, organism-based; parameters: dose 10 mg/kg; in short: as §3
CWR22R = assay: as §4; format: functional; in short: as §1
hERG (KCNH2) [8] = biological target: T1, hERG (KCNH2) (Homo sapiens, UniProt Q12809); assay: Displacement of [35S]MK-0499 from human ERG at 1 uM after >90 mins by scintillation counting; details: probe [35S]MK-0499
In short: (§5)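 Binding to membranes from HEK-293 cells stably expressing hERG, with 0.05 nM [35S]MK-499 in NaCl/KCl/HEPES buffer pH 7.4 with Mg2+ and Ca2+, 25 °C for >90 min. Filtered on BSA-presoaked GF/C plates, then scintillation counted. Five-point half-log titration, 0.3–30 μM. Percent inhibition relative to no-competitor control and 1 μM unlabeled MK-499; triplicate.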

[9] = biological target: Sodium channel protein type 9 subunit alpha (Homo sapiens, UniProt Q15858); assay: Inhibition of human voltage-gated sodium channel 1.7 expressed in HEK293 cells assessed as changes in membranre potential after 45 mins by FRET analysis
hERG (KCNH2) [10] = biological target: T1, hERG (KCNH2); assay: Displacement of [35S]MK-0499 from human ERG at 30 uM after >90 mins by scintillation counting; details: probe [35S]MK-0499; in short: as §5
hERG (KCNH2) [11] = biological target: T1, hERG (KCNH2); assay: Displacement of [35S]MK-0499 from human ERG at 3 uM after >90 mins by scintillation counting; details: probe [35S]MK-0499; in short: as §5
hERG (KCNH2) [12] = biological target: T1, hERG (KCNH2); assay: Displacement of [35S]MK-0499 from human ERG at 10 uM after >90 mins by scintillation counting; details: probe [35S]MK-0499; in short: as §5
hERG (KCNH2) [13] = biological target: T1, hERG (KCNH2); assay: Displacement of [35S]MK-0499 from human ERG at 0.3 uM after >90 mins by scintillation counting; details: probe [35S]MK-0499; in short: as §5

Sequence of Sodium channel protein type 2 subunit alpha (Homo sapiens) (Q99250 whole entry, looked up, the tested form may be a part): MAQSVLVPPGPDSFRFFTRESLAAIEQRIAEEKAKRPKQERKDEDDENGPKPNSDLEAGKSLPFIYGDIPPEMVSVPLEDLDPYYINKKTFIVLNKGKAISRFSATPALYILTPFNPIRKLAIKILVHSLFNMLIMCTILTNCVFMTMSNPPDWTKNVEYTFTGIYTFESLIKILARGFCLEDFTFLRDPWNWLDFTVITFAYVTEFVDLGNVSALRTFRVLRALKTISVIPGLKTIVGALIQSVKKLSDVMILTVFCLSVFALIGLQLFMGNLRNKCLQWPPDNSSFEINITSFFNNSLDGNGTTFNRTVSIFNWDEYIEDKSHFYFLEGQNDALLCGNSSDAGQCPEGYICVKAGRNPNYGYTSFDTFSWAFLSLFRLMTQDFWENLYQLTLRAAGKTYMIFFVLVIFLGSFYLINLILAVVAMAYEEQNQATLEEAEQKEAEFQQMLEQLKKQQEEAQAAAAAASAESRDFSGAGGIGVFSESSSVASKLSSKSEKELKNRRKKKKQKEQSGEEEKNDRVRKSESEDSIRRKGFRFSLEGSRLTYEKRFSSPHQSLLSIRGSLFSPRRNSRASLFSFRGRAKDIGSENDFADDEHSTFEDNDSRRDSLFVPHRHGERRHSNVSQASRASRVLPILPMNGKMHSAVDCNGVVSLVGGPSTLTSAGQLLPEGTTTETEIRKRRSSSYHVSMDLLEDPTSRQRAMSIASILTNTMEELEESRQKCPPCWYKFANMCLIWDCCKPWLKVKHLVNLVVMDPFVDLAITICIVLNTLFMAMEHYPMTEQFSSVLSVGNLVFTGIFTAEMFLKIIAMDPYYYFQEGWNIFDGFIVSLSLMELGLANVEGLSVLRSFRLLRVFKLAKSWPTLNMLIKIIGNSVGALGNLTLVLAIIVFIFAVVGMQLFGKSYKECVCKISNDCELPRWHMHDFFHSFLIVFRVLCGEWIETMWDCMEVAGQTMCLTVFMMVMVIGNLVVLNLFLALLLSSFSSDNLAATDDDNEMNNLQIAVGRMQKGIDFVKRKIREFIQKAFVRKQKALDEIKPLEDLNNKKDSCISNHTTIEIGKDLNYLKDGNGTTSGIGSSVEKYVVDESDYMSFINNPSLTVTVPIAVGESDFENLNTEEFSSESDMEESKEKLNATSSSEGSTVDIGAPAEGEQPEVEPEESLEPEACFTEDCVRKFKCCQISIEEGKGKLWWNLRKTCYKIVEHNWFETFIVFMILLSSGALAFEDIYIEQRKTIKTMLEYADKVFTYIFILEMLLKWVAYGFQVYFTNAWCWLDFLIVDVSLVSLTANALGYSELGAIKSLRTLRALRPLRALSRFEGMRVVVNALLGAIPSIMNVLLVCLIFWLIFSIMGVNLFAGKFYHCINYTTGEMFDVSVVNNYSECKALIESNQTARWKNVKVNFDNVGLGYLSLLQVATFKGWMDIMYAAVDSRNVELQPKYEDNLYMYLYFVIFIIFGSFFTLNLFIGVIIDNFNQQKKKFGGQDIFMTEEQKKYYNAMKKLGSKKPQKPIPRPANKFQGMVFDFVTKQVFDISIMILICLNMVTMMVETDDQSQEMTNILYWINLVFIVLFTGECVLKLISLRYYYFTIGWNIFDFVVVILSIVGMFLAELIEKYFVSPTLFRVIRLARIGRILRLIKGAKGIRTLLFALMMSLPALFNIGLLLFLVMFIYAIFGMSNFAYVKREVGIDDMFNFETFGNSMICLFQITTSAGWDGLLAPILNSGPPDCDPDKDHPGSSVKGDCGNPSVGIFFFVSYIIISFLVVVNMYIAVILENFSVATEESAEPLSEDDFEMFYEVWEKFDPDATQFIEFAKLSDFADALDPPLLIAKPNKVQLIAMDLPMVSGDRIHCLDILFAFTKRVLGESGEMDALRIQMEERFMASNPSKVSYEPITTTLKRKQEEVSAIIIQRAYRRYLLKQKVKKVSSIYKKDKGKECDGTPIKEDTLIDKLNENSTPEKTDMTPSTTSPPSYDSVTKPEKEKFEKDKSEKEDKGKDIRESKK
T1 sequence (Q12809 whole entry): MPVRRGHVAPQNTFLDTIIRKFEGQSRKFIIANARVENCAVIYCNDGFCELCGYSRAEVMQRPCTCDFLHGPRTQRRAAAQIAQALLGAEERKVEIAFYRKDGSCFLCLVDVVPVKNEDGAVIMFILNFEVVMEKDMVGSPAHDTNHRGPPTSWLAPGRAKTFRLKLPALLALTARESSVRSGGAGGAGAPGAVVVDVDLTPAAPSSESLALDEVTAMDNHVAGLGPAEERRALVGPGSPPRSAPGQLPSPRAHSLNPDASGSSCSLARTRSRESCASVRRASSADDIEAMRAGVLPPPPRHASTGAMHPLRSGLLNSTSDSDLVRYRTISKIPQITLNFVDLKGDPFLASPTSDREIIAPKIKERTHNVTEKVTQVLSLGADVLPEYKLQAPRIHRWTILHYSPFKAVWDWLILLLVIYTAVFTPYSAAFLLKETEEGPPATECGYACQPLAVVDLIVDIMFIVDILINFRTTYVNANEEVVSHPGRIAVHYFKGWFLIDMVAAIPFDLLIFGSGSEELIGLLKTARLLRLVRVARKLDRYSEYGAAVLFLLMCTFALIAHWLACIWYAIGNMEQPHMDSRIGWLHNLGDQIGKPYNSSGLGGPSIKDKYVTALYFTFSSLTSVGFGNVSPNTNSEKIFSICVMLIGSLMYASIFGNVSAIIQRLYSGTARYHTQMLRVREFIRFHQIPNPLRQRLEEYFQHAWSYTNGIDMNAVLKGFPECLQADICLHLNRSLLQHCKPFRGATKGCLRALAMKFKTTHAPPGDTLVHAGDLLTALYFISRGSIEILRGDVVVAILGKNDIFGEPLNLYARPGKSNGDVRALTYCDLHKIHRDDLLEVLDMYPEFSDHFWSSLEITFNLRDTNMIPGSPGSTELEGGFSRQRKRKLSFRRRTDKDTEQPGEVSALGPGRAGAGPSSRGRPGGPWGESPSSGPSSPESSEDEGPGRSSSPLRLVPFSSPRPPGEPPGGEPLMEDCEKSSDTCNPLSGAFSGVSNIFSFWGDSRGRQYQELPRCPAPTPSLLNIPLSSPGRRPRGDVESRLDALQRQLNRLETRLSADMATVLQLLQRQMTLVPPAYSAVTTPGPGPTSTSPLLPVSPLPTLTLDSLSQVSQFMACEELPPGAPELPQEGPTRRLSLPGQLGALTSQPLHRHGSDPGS
Sequence of Sodium channel protein type 9 subunit alpha (Q15858 whole entry): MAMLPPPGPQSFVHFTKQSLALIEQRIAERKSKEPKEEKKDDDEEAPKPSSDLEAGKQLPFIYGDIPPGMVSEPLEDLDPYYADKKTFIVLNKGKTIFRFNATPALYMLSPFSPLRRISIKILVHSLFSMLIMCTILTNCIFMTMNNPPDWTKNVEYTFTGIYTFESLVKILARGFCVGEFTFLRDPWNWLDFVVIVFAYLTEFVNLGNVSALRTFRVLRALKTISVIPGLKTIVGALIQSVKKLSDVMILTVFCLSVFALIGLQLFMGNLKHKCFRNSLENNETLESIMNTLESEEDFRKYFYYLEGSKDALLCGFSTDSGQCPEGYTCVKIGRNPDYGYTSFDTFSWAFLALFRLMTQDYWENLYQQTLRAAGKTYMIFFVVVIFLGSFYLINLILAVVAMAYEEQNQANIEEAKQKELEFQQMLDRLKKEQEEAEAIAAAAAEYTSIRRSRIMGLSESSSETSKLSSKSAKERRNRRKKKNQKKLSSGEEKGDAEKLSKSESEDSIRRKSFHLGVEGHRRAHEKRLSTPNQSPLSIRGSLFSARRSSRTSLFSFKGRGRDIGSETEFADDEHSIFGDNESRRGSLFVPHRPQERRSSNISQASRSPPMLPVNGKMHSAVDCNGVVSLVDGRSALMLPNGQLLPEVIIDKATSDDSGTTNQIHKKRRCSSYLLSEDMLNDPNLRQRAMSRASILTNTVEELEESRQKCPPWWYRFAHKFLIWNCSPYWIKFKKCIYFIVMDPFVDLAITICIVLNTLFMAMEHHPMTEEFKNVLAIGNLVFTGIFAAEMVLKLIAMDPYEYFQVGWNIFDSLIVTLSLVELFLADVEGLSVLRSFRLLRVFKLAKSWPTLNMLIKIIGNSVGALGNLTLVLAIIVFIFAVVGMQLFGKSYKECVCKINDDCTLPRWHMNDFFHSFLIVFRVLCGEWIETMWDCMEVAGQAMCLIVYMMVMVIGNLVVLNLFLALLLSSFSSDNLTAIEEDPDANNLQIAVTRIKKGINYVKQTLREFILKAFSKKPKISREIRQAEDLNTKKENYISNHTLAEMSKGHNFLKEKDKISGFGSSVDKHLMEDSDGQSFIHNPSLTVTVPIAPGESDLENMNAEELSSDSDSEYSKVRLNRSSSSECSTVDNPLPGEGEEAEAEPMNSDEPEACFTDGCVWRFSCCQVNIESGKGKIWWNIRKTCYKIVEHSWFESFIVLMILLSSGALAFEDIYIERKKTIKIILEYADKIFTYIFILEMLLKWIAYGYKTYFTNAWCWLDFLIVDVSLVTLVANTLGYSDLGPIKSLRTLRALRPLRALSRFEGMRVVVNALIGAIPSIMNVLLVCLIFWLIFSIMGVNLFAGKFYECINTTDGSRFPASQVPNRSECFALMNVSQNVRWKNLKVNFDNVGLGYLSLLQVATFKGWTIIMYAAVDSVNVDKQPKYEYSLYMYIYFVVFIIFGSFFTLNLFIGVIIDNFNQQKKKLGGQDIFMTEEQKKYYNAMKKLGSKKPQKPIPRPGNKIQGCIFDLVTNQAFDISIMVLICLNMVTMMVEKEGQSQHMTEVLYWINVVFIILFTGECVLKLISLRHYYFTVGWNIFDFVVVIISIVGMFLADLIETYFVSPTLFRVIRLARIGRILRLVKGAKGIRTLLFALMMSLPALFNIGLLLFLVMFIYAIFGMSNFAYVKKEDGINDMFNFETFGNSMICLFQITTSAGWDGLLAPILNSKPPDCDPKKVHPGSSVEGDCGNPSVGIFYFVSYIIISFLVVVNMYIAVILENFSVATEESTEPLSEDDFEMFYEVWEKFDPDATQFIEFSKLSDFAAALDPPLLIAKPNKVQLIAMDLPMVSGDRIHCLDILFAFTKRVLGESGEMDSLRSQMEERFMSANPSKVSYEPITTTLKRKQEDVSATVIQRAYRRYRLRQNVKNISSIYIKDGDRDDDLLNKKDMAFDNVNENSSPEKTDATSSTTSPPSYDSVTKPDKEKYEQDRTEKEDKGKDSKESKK

Row | SMILES | Activity [1] | inhibition [2] | inhibition [3] | Activity (PC-3 [4]) | Activity [5] | inhibition [6] | Activity (PC-3 [7]) | Activity (CWR22R) | inhibition at […], 1 µM (hERG (KCNH2) [8]) | pIC50 [9] | inhibition at […], 30 µM (hERG (KCNH2) [10]) | inhibition at […], 3 µM (hERG (KCNH2) [11]) | inhibition at […], 10 µM (hERG (KCNH2) [12]) | inhibition at […], 0.3 µM (hERG (KCNH2) [13])
1 | CCCCCCC[C@](O)(C(N)=O)c1cccc(Cl)c1 | 60% | 67.4% | 94.3% | 62% | 25% | Active | Active | – | – | – | – | – | – | –
2 | CCCCCCC[C@@](O)(C(N)=O)c1cccc(Cl)c1 | 40% | 34.9% | 91.5% | 62% | – | Active | Active | Active | – | – | – | – | – | –
3 | CCCCCCCC(O)(C(N)=O)c1cccc(Cl)c1 (racemic) | 25% | 31.9% | 87% | 62% | – | Active | Active | Active | 17% | 5.74 | 78% | 15% | 51% | 15%

Reference: ChEMBL document CHEMBL1955838, “Asymmetric synthesis and evaluation of a hydroxyphenylamide voltage-gated sodium channel blocker in human prostate cancer xenografts” (Bioorg Med Chem, 2012)
